Laboratory results from ChEMBL document CHEMBL1275323, “Synthesis and biological evaluation of 2-phenylthiazole-4-carboxamide derivatives as anticancer agents” (Eur J Med Chem, 2010).
Values after ≈ are worked out from the molar mass of the structure shown.

Legend:
Format in all cases: functional, cell-based
[1] = test system: T47D; assay: Cytotoxicity against human T47D cells after 48 hrs by MTT assay
Procedure, shortened: (§1)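 Cells seeded at 8000–10,000 viable cells/well and left 48 h to attach, then exposed to a range of compound concentrations for a further 48–96 h, depending on the cell line's cycle. After a PBS wash, MTT was added and the formazan was dissolved in DMSO. Absorbance was read at 550 nm against 690 nm reference. IC50 was obtained by linear regression from two independent experiments in triplicate (mean ± SD). Methotrexate served as reference.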

[2] = test system: Caco-2; assay: Cytotoxicity against human Caco-2 cells after 48 hrs by MTT assay; conditions: Caco-2, 48 h; procedure, shortened: as §1
[3] = test system: HT-29; assay: Cytotoxicity against human HT-29 cells after 48 hrs by MTT assay; conditions: HT-29, 48 h; procedure, shortened: as §1

SMILES	IC50 [1] [µg/mL]	IC50 [2] [µg/mL]	IC50 [3] [µg/mL]
O=C(Cc1cccc(F)c1)NCc1ccc(-c2nc(C(=O)N3CCCCC3)cs2)cc1	2.02 (≈ 4.62 µM)	4.32 (≈ 9.87 µM)	9.84 (≈ 22.5 µM)
O=C(Cc1ccc(Br)cc1)NCc1ccc(-c2nc(C(=O)N3CCCCC3)cs2)cc1	29.5 (≈ 59.1 µM)	52 (≈ 104 µM)	45.3 (≈ 90.8 µM)
O=C(Cc1ccccc1F)NCc1ccc(-c2nc(C(=O)N3CCCCC3)cs2)cc1	18.8 (≈ 43 µM)	18.1 (≈ 41.4 µM)	> 1000
O=C(Cc1cccc(Cl)c1)NCc1ccc(-c2nc(C(=O)N3CCCCC3)cs2)cc1	37.6 (≈ 82.9 µM)	155 (≈ 341 µM)	64.3 (≈ 142 µM)
COc1ccc(CC(=O)NCc2ccc(-c3nc(C(=O)N4CCCCC4)cs3)cc2)cc1	21.6 (≈ 48 µM)	1.88 (≈ 4.18 µM)	> 1000
O=C(Cc1ccc(Cl)cc1)NCc1ccc(-c2nc(C(=O)N3CCCCC3)cs2)cc1	11.8 (≈ 26 µM)	89.9 (≈ 198 µM)	5.37 (≈ 11.8 µM)
O=C(Cc1ccccc1Cl)NCc1ccc(-c2nc(C(=O)N3CCCCC3)cs2)cc1	24.3 (≈ 53.4 µM)	12.8 (≈ 28.1 µM)	26.8 (≈ 59 µM)
O=C(Cc1ccc(F)cc1)NCc1ccc(-c2nc(C(=O)N3CCCCC3)cs2)cc1	14.2 (≈ 32.4 µM)	114 (≈ 260 µM)	52 (≈ 119 µM)
CN(Cc1cnc2nc(N)nc(N)c2n1)c1ccc(C(=O)N[C@@H](CCC(=O)O)C(=O)O)cc1 [METHOTREXATE]	0.16 (≈ 0.352 µM)	0.32 (≈ 0.704 µM)	0.23 (≈ 0.506 µM)
COc1ccccc1CC(=O)NCc1ccc(-c2nc(C(=O)N3CCCCC3)cs2)cc1	6.83 (≈ 15.2 µM)	28.1 (≈ 62.4 µM)	4.46 (≈ 9.92 µM)
COc1cccc(CC(=O)NCc2ccc(-c3nc(C(=O)N4CCCCC4)cs3)cc2)c1	40.3 (≈ 89.6 µM)	41.1 (≈ 91.4 µM)	447 (≈ 995 µM)
